Test results from ChEMBL document CHEMBL5724801, “EUbOPEN Chemogenomics Library - Multiplex” (2024).
“And” between values parts separate entries of the source, which are not always exact repeats. Equal entries are not always repeated.

Legend:
Format in all cases: toxicity, cell-based
U2OS = test: Multiplex assay against U2OS; conditions: human
How it was run: (§1)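 At seeding, live cells were stained with Hoechst33342, BioTracker Green Microtubule Cytoskeleton Dye, MitoTracker Red and Annexin V Alexa Fluor 680. After compound addition they were imaged on a CQ1 microscope at 37°C and 5% CO2, and CellPathfinder machine-learning gating sorted them into Hoechst high-intensity objects or normal cells, with normal cells further split into healthy, pyknosed or fragmented nuclei and pyknosed cells into mitotic or apoptotic. Tubulin, mitochondrial-mass and membrane-permeability phenotypes are given as per cents of cells with healthy nuclei.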

Fibroblast = test: Multiplex assay against human fibroblast; how it was run: as §1
HEK-293T = test: Multiplex assay against HEK293T; conditions: human; how it was run: as §1
[1] = 12 h, 1 µM, compound concentration 1 uM
[2] = 12 h, 10 µM, compound concentration 10 uM
[3] = 24 h, 1 µM, compound concentration 1 uM
[4] = 24 h, 10 µM, compound concentration 10 uM
[5] = 48 h, 1 µM, compound concentration 1 uM
[6] = 48 h, 10 µM, compound concentration 10 uM

## COC[C@@H](CC(C)C)NC1=N/C(=C\c2ccc3ncsc3c2)C(=O)N1C
U2OS; [1]
  Population Apoptotic (%): 55.88% and 33.33%
  Population Fragmented Nuclei (%): 15.5% and 15.08%
  Population Healthy Nuclei (%): 77.48% and 78.21%
  Population Hoechst High Intensity Objects (%): 0.41% and 0%
  Population Membrane Permeable-Phenotype (%): 0.8% and 2.14%
  Population Mitochondria Different-Phenotype (%): 0.27% and 9.29%
  Population Mitotic Cells (%): 44.12% and 66.67%
  Population Normal (%): 99.59% and 100%
  Population Pyknosed Nuclei (%): 7.02% and 6.7%
  Population Tubulin-Different-Phenotype (%): 1.33% and 0%
  Total Cell Count: 486 and 179
U2OS; [2]
  Population Apoptotic (%): 25% and 29.63%
  Population Fragmented Nuclei (%): 47.65% and 84.45%
  Population Hoechst High Intensity Objects (%): 29.32% and 10.96%
  Population Membrane Permeable-Phenotype (%): 4.62% and 2.68%
  Population Mitotic Cells (%): 75% and 70.37%
  Population Normal (%): 70.68% and 89.04%
  Population Pyknosed Nuclei (%): 3.24% and 3.02%
  Population Tubulin-Different-Phenotype (%): 20.13% and 12.5%
  Total Cell Count: 873 and 1004
U2OS; [3]
  Population Apoptotic (%): 67.39% and 47.62%
  Population Fragmented Nuclei (%): 12.71% and 10%
  Population Healthy Nuclei (%): 79.7% and 80.87%
  Population Hoechst High Intensity Objects (%): 0%
  Population Membrane Permeable-Phenotype (%): 0.41% and 0%
  Population Mitochondria Different-Phenotype (%): 0.41% and 6.45%
  Population Mitotic Cells (%): 32.61% and 52.38%
  Population Normal (%): 100%
  Population Pyknosed Nuclei (%): 7.59% and 9.13%
  Population Tubulin-Different-Phenotype (%): 0.83% and 0%
  Total Cell Count: 606 and 230
U2OS; [4]
  Population Fragmented Nuclei (%): 53.16% and 86.53%
  Population Hoechst High Intensity Objects (%): 30.44% and 12.75%
  Population Membrane Permeable-Phenotype (%): 2.98% and 2.22%
  Population Mitotic Cells (%): 91.67% and 75%
  Population Normal (%): 69.56% and 87.25%
  Population Pyknosed Nuclei (%): 4.34% and 3.2%
  Population Tubulin-Different-Phenotype (%): 20% and 8.89%
  Total Cell Count: 795 and 1004
U2OS; [5]
  Population Apoptotic (%): 48.44% and 55.56%
  Population Fragmented Nuclei (%): 12.46% and 10.34%
  Population Healthy Nuclei (%): 81.16% and 82.49%
  Population Hoechst High Intensity Objects (%): 0.69% and 0.79%
  Population Membrane Permeable-Phenotype (%): 1.6% and 0.64%
  Population Mitochondria Different-Phenotype (%): 0% and 3.54%
  Population Mitotic Cells (%): 51.56% and 44.44%
  Population Normal (%): 99.31% and 99.21%
  Population Pyknosed Nuclei (%): 6.38% and 7.16%
  Population Tubulin-Different-Phenotype (%): 0.86% and 0%
  Total Cell Count: 1010 and 380
U2OS; [6]
  Population Apoptotic (%): 42.86% and 52.83%
  Population Fragmented Nuclei (%): 86.99% and 92.61%
  Population Healthy Nuclei (%): 3.8% and 2.78%
  Population Hoechst High Intensity Objects (%): 32.94% and 15.32%
  Population Membrane Permeable-Phenotype (%): 3.85% and 3.12%
  Population Mitochondria Different-Phenotype (%): 0% and 3.12%
  Population Mitotic Cells (%): 57.14% and 47.17%
  Population Normal (%): 67.06% and 84.68%
  Population Pyknosed Nuclei (%): 9.21% and 4.61%
  Population Tubulin-Different-Phenotype (%): 3.85% and 6.25%
  Total Cell Count: 1020 and 1358
Fibroblast; [1]
  Population Apoptotic (%): 28.21% and 31.58%
  Population Fragmented Nuclei (%): 27.8% and 24.34%
  Population Healthy Nuclei (%): 58.12% and 69.41%
  Population Hoechst High Intensity Objects (%): 0%
  Population Membrane Permeable-Phenotype (%): 3.73% and 4.27%
  Population Mitochondria Different-Phenotype (%): 9.94% and 6.64%
  Population Mitotic Cells (%): 71.79% and 68.42%
  Population Normal (%): 100%
  Population Pyknosed Nuclei (%): 14.08% and 6.25%
  Population Tubulin-Different-Phenotype (%): 13.66% and 33.18%
  Total Cell Count: 277 and 304
Fibroblast; [2]
  Population Fragmented Nuclei (%): 75.02% and 85.21%
  Population Healthy Nuclei (%): 17.78% and 11.87%
  Population Hoechst High Intensity Objects (%): 13.82% and 16.56%
  Population Membrane Permeable-Phenotype (%): 4.92% and 5.22%
  Population Mitochondria Different-Phenotype (%): 5.46% and 4.48%
  Population Mitotic Cells (%): 87.84% and 51.52%
  Population Normal (%): 86.18% and 83.44%
  Population Pyknosed Nuclei (%): 7.19% and 2.92%
  Population Tubulin-Different-Phenotype (%): 16.94% and 38.81%
  Total Cell Count: 1194 and 1353
Fibroblast; [3]
  Population Apoptotic (%): 32.26% and 29.41%
  Population Fragmented Nuclei (%): 28.52% and 23.81%
  Population Healthy Nuclei (%): 60.56% and 70.41%
  Population Hoechst High Intensity Objects (%): 0%
  Population Membrane Permeable-Phenotype (%): 1.16% and 4.83%
  Population Mitochondria Different-Phenotype (%): 10.47% and 6.28%
  Population Mitotic Cells (%): 67.74% and 70.59%
  Population Normal (%): 100%
  Population Pyknosed Nuclei (%): 10.92% and 5.78%
  Population Tubulin-Different-Phenotype (%): 18.02% and 35.27%
  Total Cell Count: 284 and 294
Fibroblast; [4]
  Population Apoptotic (%): 15.79% and 43.33%
  Population Fragmented Nuclei (%): 73.6% and 85.59%
  Population Healthy Nuclei (%): 21.08% and 11.79%
  Population Hoechst High Intensity Objects (%): 7.03% and 15.44%
  Population Membrane Permeable-Phenotype (%): 6.19% and 3.7%
  Population Mitotic Cells (%): 84.21% and 56.67%
  Population Normal (%): 92.97% and 84.56%
  Population Pyknosed Nuclei (%): 5.32% and 2.62%
  Population Tubulin-Different-Phenotype (%): 36.73% and 51.85%
  Total Cell Count: 1153 and 1354
Fibroblast; [5]
  Population Apoptotic (%): 32.14% and 52.94%
  Population Fragmented Nuclei (%): 34.66% and 16.78%
  Population Healthy Nuclei (%): 57.39% and 77.27%
  Population Hoechst High Intensity Objects (%): 0%
  Population Membrane Permeable-Phenotype (%): 1.98% and 1.36%
  Population Mitochondria Different-Phenotype (%): 7.43% and 5.43%
  Population Mitotic Cells (%): 67.86% and 47.06%
  Population Normal (%): 100%
  Population Pyknosed Nuclei (%): 7.95% and 5.94%
  Total Cell Count: 352 and 286
Fibroblast; [6]
  Population Apoptotic (%): 14.55% and 28.57%
  Population Fragmented Nuclei (%): 76.66% and 86.7%
  Population Healthy Nuclei (%): 18.12% and 11%
  Population Hoechst High Intensity Objects (%): 20.81% and 19.66%
  Population Membrane Permeable-Phenotype (%): 13.61% and 14.18%
  Population Mitochondria Different-Phenotype (%): 1.57% and 10.45%
  Population Mitotic Cells (%): 85.45% and 71.43%
  Population Normal (%): 79.19% and 80.34%
  Population Pyknosed Nuclei (%): 5.22% and 2.3%
  Population Tubulin-Different-Phenotype (%): 27.75% and 50.75%
  Total Cell Count: 1331 and 1516
HEK-293T; [1]
  Population Apoptotic (%): 13.64% and 37.5%
  Population Fragmented Nuclei (%): 6.45% and 8%
  Population Healthy Nuclei (%): 58.06% and 23.43%
  Population Hoechst High Intensity Objects (%): 0.8% and 0%
  Population Membrane Permeable-Phenotype (%): 0.69% and 2.44%
  Population Mitotic Cells (%): 86.36% and 62.5%
  Population Normal (%): 99.2% and 100%
  Population Pyknosed Nuclei (%): 35.48% and 68.57%
  Population Tubulin-Different-Phenotype (%): 6.94% and 14.63%
  Total Cell Count: 250 and 175
HEK-293T; [2]
  Population Apoptotic (%): 25.51% and 35.09%
  Population Fragmented Nuclei (%): 88.19% and 92.28%
  Population Healthy Nuclei (%): 3.54% and 1.77%
  Population Hoechst High Intensity Objects (%): 4.51% and 10.38%
  Population Membrane Permeable-Phenotype (%): 0% and 5.88%
  Population Mitochondria Different-Phenotype (%): 0%
  Population Mitotic Cells (%): 74.49% and 64.91%
  Population Normal (%): 95.49% and 89.62%
  Population Pyknosed Nuclei (%): 8.27% and 5.95%
  Population Tubulin-Different-Phenotype (%): 16.67% and 5.88%
  Total Cell Count: 1241 and 1069
HEK-293T; [3]
  Population Apoptotic (%): 46.3% and 34.07%
  Population Fragmented Nuclei (%): 6.23% and 6.63%
  Population Healthy Nuclei (%): 76.07% and 38.55%
  Population Hoechst High Intensity Objects (%): 2.87% and 1.19%
  Population Membrane Permeable-Phenotype (%): 0.43% and 1.56%
  Population Mitochondria Different-Phenotype (%): 19.83% and 7.81%
  Population Mitotic Cells (%): 53.7% and 65.93%
  Population Normal (%): 97.13% and 98.81%
  Population Tubulin-Different-Phenotype (%): 19.4% and 12.5%
  Total Cell Count: 314 and 168
HEK-293T; [4]
  Population Apoptotic (%): 41.88% and 34.04%
  Population Fragmented Nuclei (%): 84.82% and 94.42%
  Population Healthy Nuclei (%): 4.67% and 1.42%
  Population Hoechst High Intensity Objects (%): 5.28% and 8.58%
  Population Membrane Permeable-Phenotype (%): 9.62% and 0%
  Population Mitochondria Different-Phenotype (%): 5.77% and 0%
  Population Mitotic Cells (%): 58.12% and 65.96%
  Population Normal (%): 94.72% and 91.42%
  Population Pyknosed Nuclei (%): 10.51% and 4.16%
  Population Tubulin-Different-Phenotype (%): 15.38% and 0%
  Total Cell Count: 1175 and 1236
HEK-293T; [5]
  Population Apoptotic (%): 43.33% and 39.58%
  Population Fragmented Nuclei (%): 10.02% and 10.37%
  Population Healthy Nuclei (%): 83.97% and 54.07%
  Population Hoechst High Intensity Objects (%): 2.16% and 8.16%
  Population Membrane Permeable-Phenotype (%): 3.34% and 1.37%
  Population Mitochondria Different-Phenotype (%): 36.28% and 26.03%
  Population Mitotic Cells (%): 56.67% and 60.42%
  Population Normal (%): 97.84% and 91.84%
HEK-293T; [6]
  Population Fragmented Nuclei (%): 90.84% and 92.95%
  Population Healthy Nuclei (%): 2.22% and 3.18%
  Population Hoechst High Intensity Objects (%): 6.5% and 11.42%
  Population Membrane Permeable-Phenotype (%): 6.67% and 0%
  Population Mitochondria Different-Phenotype (%): 23.33% and 0%
  Population Normal (%): 93.5% and 88.58%
  Population Pyknosed Nuclei (%): 6.95% and 3.87%
  Population Tubulin-Different-Phenotype (%): 10% and 2.38%
  Total Cell Count: 1447 and 1489
